Legend:
[1] = target: T1, Fatty-acid amide hydrolase 1 (Rattus norvegicus, UniProt P97612); test: Inhibition of rat recombinant FAAH assessed as [3H]AEA hydrolysis
T1 sequence (P97612 whole entry): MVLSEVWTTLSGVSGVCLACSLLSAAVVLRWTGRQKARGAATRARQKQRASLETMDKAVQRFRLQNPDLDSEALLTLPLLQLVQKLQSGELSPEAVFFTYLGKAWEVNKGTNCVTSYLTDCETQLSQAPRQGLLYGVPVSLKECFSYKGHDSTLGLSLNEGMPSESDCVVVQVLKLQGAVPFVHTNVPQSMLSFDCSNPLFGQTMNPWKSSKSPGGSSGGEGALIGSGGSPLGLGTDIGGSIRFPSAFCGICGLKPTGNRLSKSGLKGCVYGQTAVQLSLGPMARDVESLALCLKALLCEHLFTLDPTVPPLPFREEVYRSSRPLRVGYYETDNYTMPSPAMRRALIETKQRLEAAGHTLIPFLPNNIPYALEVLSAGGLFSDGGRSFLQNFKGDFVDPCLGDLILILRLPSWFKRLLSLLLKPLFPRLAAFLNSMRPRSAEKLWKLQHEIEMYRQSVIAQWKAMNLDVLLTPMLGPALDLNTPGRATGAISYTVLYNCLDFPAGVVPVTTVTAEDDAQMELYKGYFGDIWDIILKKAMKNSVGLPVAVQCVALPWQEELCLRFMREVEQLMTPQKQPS
Summary of the method: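 Recombinant rat FAAH fused to maltose binding protein, 1.2 µg per assay, in 10 mM Tris-HCl pH 7.6 with 1 mM EDTA. Test compound at ten concentrations (5 µM–1.5 nM), no preincubation. [3H]-AEA added at 2 µM final, 10 min at 37 °C. Stopped with chloroform/methanol; [3H]-ethanolamine in aqueous phase counted by scintillation. Three experiments; sigmoidal variable-slope fit of % control.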

[2] = target: T1, Fatty-acid amide hydrolase 1; test: Inhibition of rat recombinant FAAH assessed as [3H]AEA hydrolysis preincubated 60 mins before [3H]AEA substrate addition
Summary of the method: (§1)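 Recombinant MBP-rat FAAH (1.2 µg/assay) in 10 mM Tris-HCl pH 7.6, 1 mM EDTA. Compound used at levels giving 20%, 50% and 80% inhibition and preincubated with enzyme for 15, 30 or 60 min. 2 µM [3H]-AEA then added, 10 min at 37 °C. Aqueous [3H]-ethanolamine counted by scintillation; IC50 by sigmoidal variable-slope fit.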

[3] = target: T1, Fatty-acid amide hydrolase 1; test: Inhibition of rat recombinant FAAH assessed as [3H]AEA hydrolysis preincubated 30 mins before [3H]AEA substrate addition; summary of the method: as §1
[4] = target: T1, Fatty-acid amide hydrolase 1; test: Inhibition of rat recombinant FAAH assessed as [3H]AEA hydrolysis preincubated 15 mins before [3H]AEA substrate addition; summary of the method: as §1
Mus musculus = species: Mus musculus; test: Stability in NMRI mouse by HPLC; assay type: ADME, organism-based; conditions: in vivo
Summary of the method: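 Three male mice injected with about 200 µCi 123I-tracer in ethanol/saline (8:92) and killed at 3 min. Plasma and brain extracted with acetonitrile and centrifuged. Supernatant run on C18 HPLC (acetonitrile/water/formic acid 80:20:0.1, 6 ml/min); 0.5-min fractions gamma-counted, plus radio-TLC.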

[5] = target: T1, Fatty-acid amide hydrolase 1; test: Inhibition of rat recombinant FAAH assessed as [3H]AEA hydrolysis preincubated before [3H]AEA substrate addition; summary of the method: as §1
Plasma = test: Stability in NMRI mouse plasma at 3 uCi; assay type: ADME, cell-free
Summary of the method: (§2)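 Brain and EDTA plasma from three male NMRI mice, kept on ice, spiked ex vivo with 3 µCi 123I-tracer. Extracted with acetonitrile and centrifuged; supernatant and pellet gamma-counted for extraction efficiency. Supernatant analysed by radio-TLC (silica, hexane/ethyl acetate 4:6) and C18 HPLC (acetonitrile/water/formic acid 80:20:0.1), fractions gamma-counted.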

Brain [6] = test: Drug uptake in NMRI mouse brain at 4 to 5 uCi, iv after 10 mins post injection; assay type: ADME, organism-based; conditions: in vivo
Summary of the method: (§3)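 Adult male NMRI mice (20–25 g) given 4–5 µCi of 123I-tracer iv via tail vein in ethanol/saline (8:92). Killed by cervical dislocation under isoflurane at set times, n = 3 per time point. Organs removed and weighed, radioactivity gamma-counted. Uptake expressed as %ID/g tissue ± SD.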

Stomach [7] = test: Drug uptake in NMRI mouse stomach at 4 to 5 uCi, iv after 1 min post injection; assay type: ADME, organism-based; conditions: in vivo; summary of the method: as §3
Brain [8] = test: Stability in NMRI mouse brain at 3 uCi; assay type: ADME, tissue-based; summary of the method: as §2
[9] = Drug uptake in NMRI mouse small intestine at 4 to 5 uCi, iv after 10 mins post injection; assay type: ADME, organism-based; conditions: in vivo; summary of the method: as §3
Stomach [10] = test: Drug uptake in NMRI mouse stomach at 4 to 5 uCi, iv after 1 hr post injection; assay type: ADME, organism-based; conditions: in vivo; summary of the method: as §3
[11] = Drug uptake in NMRI mouse large intestine at 4 to 5 uCi, iv after 10 mins post injection; assay type: ADME, organism-based; conditions: in vivo; summary of the method: as §3
Brain [12] = test: Drug uptake in NMRI mouse brain at 4 to 5 uCi, iv after 3 mins post injection; assay type: ADME, organism-based; conditions: in vivo, 0.05 h
Summary of the method: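 Adult male NMRI mice (20–25 g) given 4–5 µCi radiotracer iv via tail vein in 200 µl ethanol/saline (8:92). Killed by cervical dislocation under isoflurane at set times after injection, n = 3 per time point. Brain removed and weighed, radioactivity gamma-counted. Uptake given as %ID/g tissue ± SD.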

Drug uptake (Brain [12]) [% ID/g] | Compound | IC50 ([1]; read-out: IC50) [µM] | IC50 [2] [µM] | IC50 [3] [µM] | IC50 [4] [µM] | Activity (Mus musculus) | IC50 [5] [µM] | Stability (Plasma) [%] | Drug uptake (Brain [6]) [% ID/g] | Drug uptake (Stomach [7]) [% ID/g] | Stability (Brain [8]) [%] | Drug uptake [9] [% ID/g] | Drug uptake (Stomach [10]) [% ID/g] | Drug uptake [11] [% ID/g] | IC50 ([1]; read-out: pIC50 (converted)) [µM]
– | CCCCC/C=C\C/C=C\C/C=C\C/C=C\CCCC(=O)NCCI | 3.14 | 10.1 | 9.89 | 7.93 | Active | 4.31 | – | – | – | – | – | – | – | –
– | CCCCC/C=C\C/C=C\C/C=C\C/C=C\CCCC(=O)NCC[123I] | – | – | – | – | – | – | 92 | 0.579 | 3.1 | 89 | 1.46 | 17.74 | 1.04 | –
– | CCCCC/C=C\C/C=C\CCCCCCCC(=O)NCCO [LINOLEOYLETHANOLAMIDE] | 7.58 | – | – | – | – | – | – | – | – | – | – | – | – | 7.59
1.23 | CCCCC/C=C\C/C=C\CCCCCCCC(=O)NCC[123I] | – | – | – | – | – | – | 94 | – | 2.58 | 94 | 1.84 | 24.57 | 1.33 | –
– | CCCCC/C=C\C/C=C\CCCCCCCC(=O)NCCI | 5.78 | 7.33 | 7.64 | 6.66 | Active | 6.2 | – | – | – | – | – | – | – | –

— ChEMBL document CHEMBL1139323, “Radiosynthesis, in vitro and in vivo evaluation of 123I-labeled anandamide analogues for mapping brain FAAH” (Bioorg Med Chem, 2009)
